Experimental data: ChEMBL document CHEMBL1147115 (2007)
≈ marks a conversion by molar mass, not a printed value.

Columns and labels:
Klebsiella pneumoniae [1] = test: Antimicrobial activity against ESBL producing Klebsiella pneumoniae 265 isolate; format: functional
Klebsiella pneumoniae [2] = test: Antimicrobial activity against ESBL producing Klebsiella pneumoniae 268 isolate; format: functional
Klebsiella pneumoniae [3] = test: Antimicrobial activity against ESBL producing Klebsiella pneumoniae 270 isolate; format: functional
Klebsiella pneumoniae [4] = test: Antimicrobial activity against ESBL producing Klebsiella pneumoniae 260 isolate; format: functional
Klebsiella pneumoniae [5] = test: Antimicrobial activity against ESBL producing Klebsiella pneumoniae 264 isolate; format: functional
Escherichia coli [6] = test: Antimicrobial activity against ESBL producing Escherichia coli 311 isolate; format: functional
Klebsiella pneumoniae [7] = test: Antimicrobial activity against ESBL producing Klebsiella pneumoniae 255 isolate; format: functional
Klebsiella pneumoniae [8] = test: Antimicrobial activity against ESBL producing Klebsiella pneumoniae 254 isolate; format: functional
Klebsiella pneumoniae [9] = test: Antimicrobial activity against ESBL producing Klebsiella pneumoniae 259 isolate; format: functional
Klebsiella pneumoniae [10] = test: Antimicrobial activity against ESBL producing Klebsiella pneumoniae 263 isolate; format: functional
Klebsiella pneumoniae [11] = test: Antimicrobial activity against ESBL producing Klebsiella pneumoniae 266 isolate; format: functional
Klebsiella pneumoniae [12] = test: Antimicrobial activity against ESBL producing Klebsiella pneumoniae 257 isolate; format: functional
Klebsiella pneumoniae [13] = test: Antimicrobial activity against ESBL producing Klebsiella pneumoniae 258 isolate; format: functional
Klebsiella pneumoniae [14] = test: Antimicrobial activity against ESBL producing Klebsiella pneumoniae 262 isolate; format: functional
Klebsiella pneumoniae [15] = test: Antimicrobial activity against ESBL producing Klebsiella pneumoniae 256 isolate; format: functional
Klebsiella pneumoniae [16] = test: Antimicrobial activity against ESBL producing Klebsiella pneumoniae 261 isolate; format: functional
Escherichia coli [17] = test: Antimicrobial activity against Escherichia coli ATCC 25922 isolate infected thigh infection model ICR mouse; format: functional, Thigh muscle
Procedure, shortened: (§1)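 Female ICR mice (~25 g) were made neutropenic with cyclophosphamide ip (150 and 100 mg/kg, days −4 and −1) and renally impaired with uranyl nitrate 5 mg/kg ip (day −3). Each thigh got 0.1 ml of 10^5 CFU/ml (or 10^7 for high inoculum) im 2 h pre-therapy. Human-simulated regimens were given sc, three mice per group, for 24 h. Efficacy was the log10 CFU/thigh change versus 0-h controls.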

Escherichia coli [18] = test: Antimicrobial activity against Escherichia coli 120 isolate infected thigh infection model ICR mouse; format: functional, Thigh muscle; procedure, shortened: as §1
Escherichia coli [19] = test: Antimicrobial activity against ESBL producing Escherichia coli 320 isolate infected thigh infection model ICR mouse; format: functional, Thigh muscle; procedure, shortened: as §1
Escherichia coli [20] = test: Antimicrobial activity against ESBL producing Escherichia coli 321 isolate infected thigh infection model ICR mouse; format: functional, Thigh muscle; procedure, shortened: as §1
Escherichia coli [21] = test: Antimicrobial activity against ESBL producing Escherichia coli 322 isolate infected thigh infection model ICR mouse; format: functional, Thigh muscle; procedure, shortened: as §1
Escherichia coli [22] = test: Antimicrobial activity against ESBL producing Escherichia coli 310 isolate infected thigh infection model ICR mouse; format: functional, Thigh muscle; procedure, shortened: as §1
Escherichia coli [23] = test: Antimicrobial activity against ESBL producing Escherichia coli 312 isolate infected thigh infection model ICR mouse; format: functional, Thigh muscle; procedure, shortened: as §1
Escherichia coli [24] = test: Antimicrobial activity against ESBL producing Escherichia coli 318 isolate infected thigh infection model ICR mouse; format: functional, Thigh muscle; procedure, shortened: as §1
Escherichia coli [25] = test: Antimicrobial activity against ESBL producing Escherichia coli 243 isolate infected thigh infection model ICR mouse; format: functional, Thigh muscle; procedure, shortened: as §1
Escherichia coli [26] = test: Antimicrobial activity against ESBL producing Escherichia coli 285 isolate infected thigh infection model ICR mouse; format: functional, Thigh muscle; procedure, shortened: as §1
Klebsiella pneumoniae [27] = test: Antimicrobial activity against ESBL producing Klebsiella pneumoniae 225 isolate infected thigh infection model ICR mouse; format: functional, Thigh muscle; procedure, shortened: as §1
Klebsiella pneumoniae [28] = test: Antimicrobial activity against ESBL producing Klebsiella pneumoniae 60 isolate infected thigh infection model ICR mouse; format: functional, Thigh muscle; procedure, shortened: as §1
Escherichia coli [29] = test: Antimicrobial activity against ESBL producing Escherichia coli 315 isolate infected thigh infection model ICR mouse; format: functional, Thigh muscle; procedure, shortened: as §1
Escherichia coli [30] = test: Antimicrobial activity against ESBL producing Escherichia coli 130 isolate infected thigh infection model ICR mouse; format: functional, Thigh muscle; procedure, shortened: as §1
Klebsiella pneumoniae [31] = test: Antimicrobial activity against ESBL producing Klebsiella pneumoniae 265 isolate infected thigh infection model ICR mouse; format: functional, Thigh muscle; procedure, shortened: as §1
Escherichia coli [32] = test: Antimicrobial activity against ESBL producing Escherichia coli 133 isolate infected thigh infection model ICR mouse; format: functional, Thigh muscle; procedure, shortened: as §1
Klebsiella pneumoniae [33] = test: Antimicrobial activity against ESBL producing Klebsiella pneumoniae 101 isolate infected thigh infection model ICR mouse; format: functional, Thigh muscle; procedure, shortened: as §1
Klebsiella pneumoniae [34] = test: Antimicrobial activity against ESBL producing Klebsiella pneumoniae 230 isolate infected thigh infection model ICR mouse; format: functional, Thigh muscle; procedure, shortened: as §1

C[C@@H](O)[C@H]1C(=O)N2C(C(=O)O)=C(S[C@@H]3CN[C@H](C(=O)Nc4cccc(C(=O)O)c4)C3)[C@H](C)[C@H]12
MIC (Klebsiella pneumoniae [1]): 0.5 µg/mL (≈ 1.05 µM)
MIC (Klebsiella pneumoniae [2]): 0.25 µg/mL (≈ 0.526 µM)
MIC (Klebsiella pneumoniae [3]): 0.5 µg/mL (≈ 1.05 µM)
MIC (Klebsiella pneumoniae [4]): 1 µg/mL (≈ 2.1 µM)
MIC (Klebsiella pneumoniae [5]): 4 µg/mL (≈ 8.41 µM)
MIC (Escherichia coli [6]): 4 µg/mL (≈ 8.41 µM)
MIC (Klebsiella pneumoniae [7]): 2 µg/mL (≈ 4.21 µM)
MIC (Klebsiella pneumoniae [8]): 16 µg/mL (≈ 33.6 µM)
MIC (Klebsiella pneumoniae [9]): 16 µg/mL (≈ 33.6 µM)
MIC (Klebsiella pneumoniae [10]): 8 µg/mL (≈ 16.8 µM)
MIC (Klebsiella pneumoniae [11]): 8 µg/mL (≈ 16.8 µM)
MIC (Klebsiella pneumoniae [12]): 16 µg/mL (≈ 33.6 µM)
MIC (Klebsiella pneumoniae [13]): 16 µg/mL (≈ 33.6 µM)
MIC (Klebsiella pneumoniae [14]): 64 µg/mL (≈ 135 µM)
MIC (Klebsiella pneumoniae [15]): 32 µg/mL (≈ 67.3 µM)
MIC (Klebsiella pneumoniae [16]): 128 µg/mL (≈ 269 µM)
fT>MIC (Escherichia coli [17]): 93%
fT>MIC (Escherichia coli [18]): 77%
fT>MIC (Escherichia coli [19]): 40%
fT>MIC (Escherichia coli [20]): 90%
fT>MIC (Escherichia coli [21]): 90%
fT>MIC (Escherichia coli [22]): 67%
fT>MIC (Escherichia coli [23]): 53%
fT>MIC (Escherichia coli [24]): 90%
fT>MIC (Escherichia coli [25]): 67%
fT>MIC (Escherichia coli [26]): 80%
fT>MIC (Klebsiella pneumoniae [27]): 87%
fT>MIC (Klebsiella pneumoniae [28]): 90%
fT>MIC (Escherichia coli [29]): 77%
fT>MIC (Escherichia coli [30]): 30%
fT>MIC (Klebsiella pneumoniae [31]): 40%
fT>MIC (Escherichia coli [32]): 23%
fT>MIC (Klebsiella pneumoniae [33]): 60%
fT>MIC (Klebsiella pneumoniae [34]): 60%
